Data set [1] concerns the target T1, Cannabinoid receptor 1 (Homo sapiens, UniProt P21554). As to the kind of experiment: Positive allosteric modulatory activity at human CB1R expressed in CHO-K1 cells assessed as increase in CP55940-induced beta-arrestin2 recruitment after 90 mins in presence of CP55940 at EC20 concentration by pathhunter beta-arrestin assay relative to control. Type of data set: cell-based. In a few lines: (§1)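 Read-out was chemiluminescent β-arrestin2 recruitment, fit with a 4-parameter regression. n = 1–3 independent experiments in duplicate.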
In general terms: Activated receptors often draw arrestin, which recruitment assays turn into a signal.

The target of data set [2] is T1, Cannabinoid receptor 1. As to the kind of experiment: Positive allosteric modulatory activity at human CB1R expressed in CHO-K1 cells assessed as increase in CP55940-induced beta-arrestin2 recruitment after 90 mins in presence of CP55940 at EC20 concentration by pathhunter beta-arrestin assay. Type of data set: cell-based. In a few lines:
as §1

Data set [3] concerns the target T1, Cannabinoid receptor 1. The data set can be described thus: Positive allosteric modulatory activity at human CB1R expressed in CHO-K1 cells assessed as increase in CP55940-induced inhibition of forskolin-stimulated cAMP production after 30 mins in presence of CP55940 at EC20 concentration by hit-hunter cAMP assay relative to control. The format is functional, cell-based. In a few lines:
(§2)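 Read-out was chemiluminescent cAMP detection, fit with a variable-slope 4-parameter regression. n = 1–3 independent experiments in duplicate.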

The target of data set [4] is T1, Cannabinoid receptor 1. The data set can be described thus: Positive allosteric modulatory activity at human CB1R expressed in CHO-K1 cells assessed as increase in CP55940-induced inhibition of forskolin-stimulated cAMP production after 30 mins in presence of CP55940 at EC20 concentration by hit-hunter cAMP assay. The format is functional, cell-based. A digest of the protocol:
as §2

For data set [5] the following is noted: buffer, pH 7.4, 24 h.

In general, Emax refers to the size of the effect at its maximum, as opposed to the concentration needed. The term EC50 denotes the concentration needed to bring the measured effect to its halfway point.

Structures are written as SMILES. Some results are limits rather than exact numbers.

T1 sequence (P21554 whole entry): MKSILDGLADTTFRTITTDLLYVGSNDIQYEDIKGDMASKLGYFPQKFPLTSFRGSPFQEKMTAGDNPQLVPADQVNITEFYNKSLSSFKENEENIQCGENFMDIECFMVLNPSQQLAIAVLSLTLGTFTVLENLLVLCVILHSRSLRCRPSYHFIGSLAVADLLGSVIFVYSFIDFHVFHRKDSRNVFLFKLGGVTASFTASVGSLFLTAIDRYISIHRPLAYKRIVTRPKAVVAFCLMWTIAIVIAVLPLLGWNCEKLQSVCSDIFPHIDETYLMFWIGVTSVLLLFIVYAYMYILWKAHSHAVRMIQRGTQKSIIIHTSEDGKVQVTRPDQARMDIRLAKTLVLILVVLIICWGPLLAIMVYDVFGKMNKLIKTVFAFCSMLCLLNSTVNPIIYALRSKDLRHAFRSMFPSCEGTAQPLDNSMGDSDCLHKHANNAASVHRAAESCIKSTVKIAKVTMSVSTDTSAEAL

Consider `O=[N+]([O-])CC(c1ccccc1)c1c(-c2ccccc2)[nH]c2cccc(F)c12` (stereo not drawn), for which the figures for the Emax in data set [1] and in data set [3] were 37% and 120%, respectively. Moreover, the EC50 in data set [2] was 900 nM; in data set [4], 130 nM.
For `O=[N+]([O-])CC(c1ccccc1F)c1c(-c2ccccc2)[nH]c2ccccc12` (stereo not drawn), in that order: 63%, 110%, 1060 nM and 43 nM.
In the case of `O=[N+]([O-])CC(c1ccncc1)c1c(-c2ccccc2)[nH]c2ccccc12` (stereo not drawn), the Emax in data set [1] is 25%; in data set [3], 110%. For the same compound, the EC50 worked out at 4000 nM in data set [2] and 510 nM in data set [4]. This compound also showed a Therm_solubility in data set [5] of 36.7 µM.
Turning to `O=[N+]([O-])CC(c1ccc(F)cc1)c1c(-c2cccc(F)c2)[nH]c2c(F)cccc12` (stereo not drawn), the results for the Emax in data set [1] and in data set [3] were 43% and 110%, respectively. Also, the EC50 in data set [2] was 1100 nM; in data set [4], 230 nM.
For `O=[N+]([O-])CC(c1ccccc1)c1c(-c2ccccc2F)[nH]c2ccccc12` (stereo not drawn), in that order: 7%, 140%, 710 nM and 1400 nM.
`O=[N+]([O-])CC(c1cccnc1)c1c(-c2ccccc2)[nH]c2ccccc12` (stereo not drawn): the Emax was -8.1% in data set [1] and 170% in data set [3]. Further, the EC50 in data set [2] is over 10000 nM; in data set [4] it was 3100 nM. Also, the Therm_solubility in data set [5] came out at 1.1 µM.
Regarding `O=[N+]([O-])CC(c1ccccc1)c1c(-c2ccccc2)[nH]c2ccc(F)cc12` (stereo not drawn), the Emax stood at 23% in data set [1] and 130% in data set [3]. In addition, the EC50 is 740 nM in data set [2] and 191 nM in data set [4].
For `O=[N+]([O-])CC(c1ccc(F)cc1)c1c(-c2cccc(F)c2)[nH]c2cc(F)ccc12` (stereo not drawn), in that order: 56%, 91%, 2100 nM and 1150 nM.
As for `O=[N+]([O-])CC(c1ccccc1)c1c(-c2ccccc2)[nH]c2c(F)cccc12` (stereo not drawn), the values for the Emax in data set [1] and in data set [3] were 45% and 120%, respectively. Further, the EC50 amounted to 750 nM in data set [2] and 22 nM in data set [4].
For `O=[N+]([O-])CC(c1ccc(F)cc1)c1c(-c2ccccc2)[nH]c2ccccc12` (stereo not drawn), in that order: 8%, 110%, over 10000 nM and 440 nM.
Consider `O=[N+]([O-])CC(c1ccccc1F)c1c(-c2ccccc2)[nH]c2cc(F)ccc12` (stereo not drawn), for which the figures for the EC50 in data set [2] and in data set [4] were 1140 nM and 58 nM, respectively.
For `O=[N+]([O-])CC(c1ccc(F)cc1)c1c(-c2ccccc2)[nH]c2c(F)cccc12` (stereo not drawn), the Emax in data set [1] came out at 27%; in data set [3], 121%. For the same compound, the concentration for a half-maximal effect (EC50) in data set [2] is 700 nM; in data set [4] it was 270 nM.
As to `O=[N+]([O-])CC(c1ccccc1)c1c(-c2ccc(F)cc2)[nH]c2ccccc12` (stereo not drawn), the Emax in data set [1] is -2.2%; in data set [3] it was 120%. For the same compound, the EC50 in data set [2] is over 10000 nM; in data set [4], 1600 nM.
Turning to `O=[N+]([O-])CC(c1ccc(F)cc1)c1c(-c2ccccc2)[nH]c2cc(F)ccc12` (stereo not drawn), the figures for the Emax in data set [1] and in data set [3] were 32% and 47%, respectively. In addition, the EC50 in data set [2] amounted to 1100 nM; in data set [4] it was 1300 nM.
Consider `O=[N+]([O-])CC(c1ccccc1)c1c(-c2ccccc2)[nH]c2cc(F)ccc12` (stereo not drawn), for which the Emax in data set [1] was found to be 38%; in data set [3], 120%. The EC50 in data set [2] came to 1100 nM; in data set [4], 110 nM.
Turning to `O=[N+]([O-])CC(c1ccccc1)c1c(-c2cccc(F)c2)[nH]c2ccccc12` (stereo not drawn), the figures for the EC50 in data set [2] and in data set [4] were 1300 nM and 80 nM, respectively.
For `O=[N+]([O-])CC(c1ccccc1F)c1c(-c2ccccc2)[nH]c2c(F)cccc12` (stereo not drawn) the same measures were 680 nM and 21 nM.
`O=[N+]([O-])CC(c1cccc(F)c1)c1c(-c2ccccc2)[nH]c2ccccc12` (stereo not drawn): the Emax in data set [1] stood at 19%; in data set [3] it was 130%. Also, the results for the EC50 in data set [2] and in data set [4] were 2500 nM and 730 nM, respectively.

The values above are taken from ChEMBL document CHEMBL4376840, “Application of Fluorine- and Nitrogen-Walk Approaches: Defining the Structural and Functional Diversity of 2-Phenylindole Class of Cannabinoid 1 Receptor Positive Allosteric Modulators” (J Med Chem, 2020).
